Laboratory results from ChEMBL document CHEMBL1126327, “Synthesis and antihypertensive activity of 3-[(substituted-carbonyl)amino]-2H-1-benzopyrans” (1992).

Columns and labels:
Format in all cases: functional
Rattus norvegicus [1] = assay: Oral antihypertensive activity in spontaneously hypertensive rats at a dose of 3 mg/kg (po)
Procedure, shortened: (§1)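 Conscious spontaneously hypertensive rats (Okamoto-derived, 14-24 weeks old; systolic pressure >180 mmHg counted as hypertensive) dosed by oral needle into the esophagus as a solution or suspension in 1% w/v methylcellulose. Systolic pressure was taken by tail-cuff, each reading the mean of at least five recordings, before dosing and at intervals up to 6 h. The maximum fall was recorded.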

Rattus norvegicus [2] = assay: Oral antihypertensive activity in spontaneously hypertensive rats at a dose of 1 mg/kg (po); procedure, shortened: as §1
Rattus norvegicus [3] = assay: Compound was evaluated for oral antihypertensive activity in spontaneously hypertensive rats at a dose of 1.0 mg/kg (po); procedure, shortened: as §1
Rattus norvegicus [4] = assay: Oral antihypertensive activity in spontaneously hypertensive rats at a dose of 0.3 mg/kg (po); procedure, shortened: as §1
Rattus norvegicus [5] = assay: Compound was evaluated for oral antihypertensive activity in spontaneously hypertensive rats at a dose of 0.1 mg/kg (po); procedure, shortened: as §1
Rattus norvegicus [6] = assay: Compound was evaluated for oral antihypertensive activity in spontaneously hypertensive rats at a dose of 3 mg/Kg (po); procedure, shortened: as §1
Rattus norvegicus [7] = assay: Compound was evaluated for oral antihypertensive activity in spontaneously hypertensive rats at a dose of 10 mg/Kg (po); procedure, shortened: as §1
Rattus norvegicus [8] = assay: Compound was evaluated for oral antihypertensive activity in spontaneously hypertensive rats at a dose of 1 mg/Kg (po); procedure, shortened: as §1
Rattus norvegicus [9] = assay: Oral antihypertensive activity in spontaneously hypertensive rats at a dose of 10 mg/kg (po); procedure, shortened: as §1

| Structure (SMILES) | Max fall in blood pressure (Rattus norvegicus [1]) [%] | Max fall in blood pressure (Rattus norvegicus [2]) [%] | Max fall in blood pressure (Rattus norvegicus [4]) [%] | other results |
| --- | --- | --- | --- | --- |
| CC1(C)Oc2ccc(C#N)cc2C(O)[C@H]1NC(=O)C1CCCCC1 (some centres not stated) | -9 | -11 |  |  |
| CC(C)(C)NC(=O)N[C@@H]1C(O)c2cc(C#N)ccc2OC1(C)C (some centres not stated) |  |  | -40 | Max fall in blood pressure (Rattus norvegicus [3]): -63%; Max fall in blood pressure (Rattus norvegicus [5]): -19% |
| CC(C)NC(=O)N[C@@H]1C(O)c2cc(C#N)ccc2OC1(C)C (some centres not stated) |  | -26 | -22 |  |
| CC(C)(C)OC(=O)N[C@@H]1C(O)c2cc(C#N)ccc2OC1(C)C (some centres not stated) |  |  |  | Max fall in blood pressure (Rattus norvegicus [6]): -30%; Max fall in blood pressure (Rattus norvegicus [7]): -49%; Max fall in blood pressure (Rattus norvegicus [8]): -14% |
| CC(C)(C)NC(=O)N[C@@H]1C(O)c2cc(Cl)ccc2OC1(C)C (some centres not stated) | -34 |  | -16 |  |
| CC(C)(C)C(=O)N[C@@H]1C(O)c2cc(C#N)ccc2OC1(C)C (some centres not stated) |  | -36 | -30 |  |
| CC1(C)Oc2ccc(C#N)cc2C(O)[C@H]1NC(=O)c1ccccn1 (some centres not stated) | -15 | -18 |  |  |
| CC(C)/N=C(\S)N[C@@H]1C(O)c2cc(C#N)ccc2OC1(C)C (some centres not stated) |  |  | -49 |  |
| CNC(=O)N[C@@H]1C(O)c2cc(C#N)ccc2OC1(C)C (some centres not stated) | -8 |  |  | Max fall in blood pressure (Rattus norvegicus [9]): -24% |
| CC1(C)Oc2ccc(C#N)cc2C(O)[C@H]1NC(=O)NC1CCCCC1 (some centres not stated) | -14 |  |  |  |
| CC(C)(C)NC(=O)N[C@@H]1C(O)c2cc(C(F)(F)F)ccc2OC1(C)C (some centres not stated) |  | -31 |  |  |
| CC1(C)Oc2ccc(C#N)cc2C(N2CCCC2=O)C1O (configuration not stated) [CROMAKALIM] |  | -47 | -39 | Max fall in blood pressure (Rattus norvegicus [5]): -13% |
| CCCNC(=O)N[C@@H]1C(O)c2cc(C#N)ccc2OC1(C)C (some centres not stated) | -32 | -10 |  |  |
| CC1(C)Oc2ccc(C#N)cc2C(O)[C@H]1N1CCCCC1=O (some centres not stated) | -20 |  |  | Max fall in blood pressure (Rattus norvegicus [9]): -16% |
| CC(C)(C)NC(=O)N[C@@H]1Cc2cc(C#N)ccc2OC1(C)C |  |  | -27 |  |
| CC1(C)Oc2ccc(C#N)cc2C(O)[C@H]1NC(=O)c1ccc(F)cc1 (some centres not stated) | -42 | -22 |  |  |
| CCNC(=O)N[C@@H]1C(O)c2cc(C#N)ccc2OC1(C)C (some centres not stated) | -18 | -13 |  |  |
| CN(C)C(=O)N[C@@H]1C(O)c2cc(C#N)ccc2OC1(C)C (some centres not stated) | -27 |  |  |  |
| CC(C)(C)CC(=O)N[C@@H]1C(O)c2cc(C#N)ccc2OC1(C)C (some centres not stated) | -27 | -9 |  |  |
| COC1c2cc(C#N)ccc2OC(C)(C)[C@@H]1NC(=O)OC(C)(C)C (some centres not stated) | -39 |  |  |  |
| CC(=O)N[C@@H]1C(O)c2cc(C#N)ccc2OC1(C)C (some centres not stated) | -14 |  |  | Max fall in blood pressure (Rattus norvegicus [9]): -32% |
| CC(C)(C)OC(=O)N[C@@H]1C(N)c2cc(C#N)ccc2OC1(C)C (some centres not stated) |  |  |  | Max fall in blood pressure (Rattus norvegicus [9]): -25% |
| CC1(C)Oc2ccc(C#N)cc2C(O)[C@H]1NC(=O)c1ccc(F)c(F)c1 (some centres not stated) | -37 | -6 |  |  |
| CC1(C)Oc2ccc(C#N)cc2C(O)[C@H]1NC(=O)c1ccccc1 (some centres not stated) | -20 |  |  |  |
| CC(C)(C)OC(=O)N[C@@H]1Cc2cc(C#N)ccc2OC1(C)C | -26 |  |  | Max fall in blood pressure (Rattus norvegicus [9]): -30% |
| CC(C)C(=O)N[C@@H]1C(O)c2cc(C#N)ccc2OC1(C)C (some centres not stated) |  |  | -39 | Max fall in blood pressure (Rattus norvegicus [5]): -22% |
